Bioassay records as filed in PubChem BioAssay.
HIV Rev-RRE inh – disrupts HIV-1 Rev binding to RRE RNA; P05866; Rev peptide-RRE RNA binding, FRET; inhibition, % at 8 µM; 97,000 compounds, 0.79% hits;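 active = inhibition above the screen-wide mean plus 3 SD, cut at about 35% in these data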;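 also: 0% = median DMSO wells and 100% = median Neomycin B control wells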
Target sequence (P05866 whole entry, looked up): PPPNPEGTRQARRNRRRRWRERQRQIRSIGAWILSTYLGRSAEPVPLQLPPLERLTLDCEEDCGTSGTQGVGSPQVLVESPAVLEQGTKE
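Probe or stimulus: fluorescein-Rev peptide as binding partner; assay system: Cy5-tagged RRE RNA duplex with fluorescein-tagged Rev peptide; timing: 5 min compound–RNA preincubation, then 15 min with peptide, 25 °C; medium: HEPES pH 7.5 buffer with KCl, MgCl2, NaCl and EDTA; signal: fluorescein-to-Cy5 FRET, 480 nm excitation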
PostGolgi ctrl – yeast control strain growth, post-Golgi counter-screen | efflux-deficient yeast background strain, growth absorbance A615, 16 h | inhibition, % at 10 µM | 98,000 compounds, 5% hits | AID 738
PLK1 PBD inh – inhibitors of human Plk1 polo box domain binding; P53350; 97,000 compounds, 0.13% hits; inhibition, %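 (tested at about 20 µM)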; Plk1 PBD phosphopeptide binding, fluorescence polarization; in the data active = inhibition above about 34%, passing the limit was not always enough
Target sequence (P53350 whole entry, looked up, the tested form may be a part): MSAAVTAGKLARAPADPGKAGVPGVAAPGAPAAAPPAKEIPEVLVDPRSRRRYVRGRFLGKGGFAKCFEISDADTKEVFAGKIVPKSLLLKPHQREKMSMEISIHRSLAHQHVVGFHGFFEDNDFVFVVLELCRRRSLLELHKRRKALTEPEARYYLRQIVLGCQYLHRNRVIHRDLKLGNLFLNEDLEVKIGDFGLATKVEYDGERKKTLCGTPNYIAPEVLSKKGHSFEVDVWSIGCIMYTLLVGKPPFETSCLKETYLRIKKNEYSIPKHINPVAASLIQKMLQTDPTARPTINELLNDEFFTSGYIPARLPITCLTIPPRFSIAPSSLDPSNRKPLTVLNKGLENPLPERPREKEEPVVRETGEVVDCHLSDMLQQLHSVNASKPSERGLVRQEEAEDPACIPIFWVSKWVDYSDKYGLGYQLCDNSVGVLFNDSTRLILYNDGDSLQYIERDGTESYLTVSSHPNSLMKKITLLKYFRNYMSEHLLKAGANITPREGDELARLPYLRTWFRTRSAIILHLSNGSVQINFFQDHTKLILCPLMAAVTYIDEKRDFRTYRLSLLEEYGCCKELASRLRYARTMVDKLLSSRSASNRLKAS
PostGolgi yeast – growth inhibition of a yeast mutant, post-Golgi transport screen; post-Golgi transport phenotypic cell assay; inhibition, % at 10 µM; 98,000 compounds, 0.9% hits; AID 739;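 also: yeast cells grown in 1536-well plates; yeast grown about 18 h at 30C before absorbance read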
EphB4 ephrin blk – blocks human EphB4 binding to ephrin-B2; P54760; EphB4 LBD / TNYL-RAW-Alexa532 peptide, fluorescence polarization; inhibition, % at 7 µM; 97,000 compounds, 0.15% hits; AID 720;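 active = inhibition above the screen-wide mean inhibition plus 3 SD, cut at about 15% in these data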;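 also: 0% = DMSO wells and 100% = excess unlabeled TNYL-RAW peptide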
PLK1 kinase inh – PLK1 (human) kinase inhibition; P53350; recombinant PLK1 kinase, TR-FRET peptide phosphorylation; inhibition, % at 10 µM; 97,000 compounds, 0.53% hits; AID 619;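 active = inhibition of 50% or more in the single-concentration screen; inactive = inhibition below 50%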;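 also: 0% = DMSO max control and 100% = H-89 dihydrochloride min control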
The depositor's hits bear a star; / = not tested or not shown; [ ] = remark or other dose. Most compounds without a hit are left out; they make up all but 6.4% or so of the library. Rule as the data show it, unless noted: active = inhibition above about 30%; inactive = the rest.

SMILES	HIV Rev-RRE inh	PostGolgi ctrl	PLK1 PBD inh	PostGolgi yeast	EphB4 ephrin blk	PLK1 kinase inh
Cc1ccc(CNC(=O)c2cc3c(-c4ccc(Cl)cc4)nn(C)c3s2)o1	-5.1	53.0*	-10.9	-6.8	-10.4	4.4
Cc1cc(NC(=O)c2cnn3c(C(F)F)cc(C4CC4)nc23)no1	6.6	14.7	-16.7	-3.3	-1.9	-10.8
C(=N\n1cnnc1)/c1ccc(OCc2ccccc2)cc1	/	3.6	/	0.6	/	/
CC1(C)CC(=O)C2=C(C1)N=c1s/c(=C/c3ccc(F)c(F)c3)c(=O)n1C2c1ccc(F)cc1 (centres undefined)	11.2	31.0*	2.2	22.8	-0.1	-7.7
Cc1cc(C)nc(NC(=O)CN2C(=O)c3ccccc3C2=O)n1	6.6	2.3	12.6	6.2	1.2	-4.4
Cc1cc(C(F)F)n2ncc(C(=O)NCCc3ccccc3Cl)c2n1	1.9	8.1	0.1	0.0	5.7	-4.5
CCc1ccc(C(C(=O)NC2CCCCC2)N(C(=O)CNC(=O)c2ccco2)c2cccnc2)cc1 (centres undefined)	5.8	/	30.5	/	-1.2	-10.3
CCOC(=O)CSc1nc2ccccc2c(=O)n1CC1CCC(C(=O)NCc2ccco2)CC1 (centres undefined)	5.4	36.4*	-32.1	2.1	-0.7	-4.0
Cc1ccc(-c2c(C#N)c(N)nc3c2CCCCC3)cc1	5.0	5.7	8.2	15.0	-2.4	-19.8
O=C(NCc1ccc2c(c1)OCO2)c1cc(-n2cnnc2)ccc1Cl	9.1	45.9*	-6.1	-7.8	1.4	-1.6
Cc1ccc(C)c(OCCOCCN2CCOCC2)c1	3.4	-1.4	-0.5	2.1	6.9	4.5
Nc1c2c(nc3ccn(-c4ccccc4)c(=O)c13)CCCCC2	-0.5	4.0	-14.3	6.4	-4.6	-8.6
Cc1ccc(NS(=O)(=O)c2cc(C(=O)NCCSc3ccc(C)cc3)ccc2C)cc1	5.4	35.6*	22.4	-8.6	0.5	2.6
C=C(C)Cc1c(C)nc(-c2ccccc2)[nH]c1=O	5.2	4.5	3.5	3.1	-0.6	-8.4
O=C(Nc1ccc2c(c1)OCO2)c1cnn2cccnc12	4.2	-2.5	13.7	5.5	4.1	39.9
O=C(O)c1ccccc1-c1ccc(/C=c2\sc3nc4cc(Br)cnc4n3c2=O)o1	99.1*[fluorescence artefact?]	21.1	-11.7	1.4	10.4	-26.1
CCN(CC)c1nc2cc(OC)ccc2cc1C#N	23.7	-3.2	-12.4	38.7*	-2.1	1.9
O=C1CN(C(=O)c2cc(Br)c(Br)s2)c2ccccc2N1	5.7	36.5*	-13.0	-3.2	-2.2	-5.7
COc1cc(OC)cc(C(=O)N2CCC(n3c(C)nc4cc(F)ccc43)CC2)c1	5.5	6.3	10.9	-2.3	-3.5	3.7
COc1ccc(N2CCN(C(c3cccs3)c3nnnn3C3CCCC3)CC2)cc1 (centres undefined)	2.0	78.2*	-8.1	13.4	-4.6	-6.9
CC1(C)Oc2nc3ccccc3n2/C1=C\C#N	2.3	/	-4.0	/	-0.6	-10.4
CN(C)CC(C)(C)CNC(=O)c1cc(=O)c2ccccc2o1	1.9	4.7	1.2	23.9	7.9	-10.7
O=C(O)/C=C1\NC(=O)c2ccccc21	0.9	1.6	13.8	0.2	-1.1	-2.3
Cc1cc[n+](-c2nc([O-])n(-c3ccccc3)c2C=O)cc1	4.8	/	-18.6	/	2.6	-7.1
CCC(C(=O)c1ccc(O)cc1)c1ccccc1 (centres undefined)	5.3	35.9*	-2.3	1.4	8.4	0.0
SMILES	HIV Rev-RRE inh	PostGolgi ctrl	PLK1 PBD inh	PostGolgi yeast	EphB4 ephrin blk	PLK1 kinase inh
Cn1c(=O)[nH]c(=O)c2c1nc(Br)n2Cc1ccccc1Cl	4.2	5.7	-22.5	0.5	3.8	0.2
CCN(CC)CCNC(=O)c1c(O)c2cc(OC)c(OC)cc2[nH]c1=O	/	4.4	/	11.5	/	/
CN(Cc1ccccc1)Cc1nc2c([nH]1)c(=O)n(C)c(=O)n2C	-1.8	-4.5	-14.5	-2.5	-5.3	6.0
CCOC(=O)c1cc2c(ccn2C)n1CC(=O)N1CCN(c2ccccc2OC)CC1	2.4	-0.9	22.8	32.4*	-4.9	-9.2
CCn1c(SCC(=O)NCCOc2ccccc2)nc2ccccc2c1=O	1.9	15.7	-8.6	-4.1	0.5	-4.6
O=C1c2ccccc2C(Nc2ccccc2)N1c1ccc(Cl)cn1 (centres undefined)	7.5	8.9	-2.5	-6.6	4.2	-16.5
CCCc1ccc(-c2c(C)sc(N)c2C#N)cc1	5.2	43.1*	-3.7	5.2	-0.1	-2.9
Cc1ccccc1NS(=O)(=O)c1ccc(NC(=O)CSCc2ccc(Br)cc2)cc1	13.4	91.5*	-6.5	96.0*	12.5	-15.7
Cc1ccc(/C=c2\sc3nc(-c4ccccc4Br)nn3c2=O)o1	2.4	7.9	-5.0	-0.9	-10.8	-2.3
COc1ccc(OC)c(-c2cc(C(=O)N3CCc4ccccc4C3)no2)c1	6.4	40.8*	-1.1	-0.6	-9.5	-1.8
Cc1nn(-c2ccccc2)c(C)c1C(=O)OCC(=O)N1CCN(S(=O)(=O)c2ccccc2)CC1	1.1	96.5*	-27.4	29.8	1.7	-1.2
CCCCc1nn(-c2cc(Cl)ccc2OC)c2c1C(=O)CC(C)(C)C2	8.6	31.7*	9.9	-3.5	-0.7	-13.4
COC(=O)c1cc2cc(NS(=O)(=O)c3ccc(C)cc3)ccc2s1	12.3	51.9*	34.0	-10.7	-4.8	-15.2
CCC(C(=O)c1ccccc1)N(C(=O)c1ccccc1Cl)N1C(=O)C2C3C=CC(C3)C2C1=O (centres undefined)	11.9	3.8	1.8	-5.0	2.7	1.4
N#Cc1cnn(-c2nc(SCc3ccccc3)nc3sc4c(c23)CCCC4)c1N	13.5	34.1*	-14.3	13.8	-6.5	8.6
CC(=O)[C@@H]1[C@@H]2C(=O)N(C3CCCCC3)C(=O)[C@@H]2C2c3ccccc3C=CN21 (some centres undefined)	41.4*	12.5	-17.0	3.1	3.3	-19.2
NC(=O)c1ccc(C(F)(F)F)n(Cc2c(Cl)cccc2Cl)c1=O	8.1	33.9*	-2.1	7.0	-6.2	4.4
COc1ccccc1C1CN=NC12CCCc1ccccc1C2=O (centres undefined)	9.3	34.9*	-18.5	-14.3	4.6	-1.7
O=C(Nc1nc(N2C(=O)c3ccccc3C2=O)n(-c2ccccc2)n1)c1ccc(Cl)cc1	4.2	35.1*	-10.0	1.8	2.7	-18.2
COC(=O)Nc1ccc(S(=O)(=O)Nc2ccc(C)cc2)cc1	0.1	37.0*	6.0	39.3*	2.8	-13.4
CCOC(=O)c1cc(-c2ccncc2)nc2c1c(C)nn2C	1.8	12.3	9.8	-6.3	-7.2	3.7
N#C/C(=C/c1ccc(N2CCCCC2)o1)c1cccc(F)c1	98.7*[fluorescence artefact?]	10.9	-159.8	-2.1	-6.7	-34.2
Cc1[nH]c2ccc(-c3nnc(SCC(=O)N4CCCc5ccccc54)o3)cc2c1C	2.7	29.8	-3.0	-1.9	4.7	-37.9
